Experimental data: ChEMBL document CHEMBL3045952, “Design, synthesis, and fungicidal activity of novel analogues of pyrrolnitrin” (J Agric Food Chem, 2009)
Values after ≈ are worked out from the molar mass of the structure shown.

Tests used:
Fusarium oxysporum [1] = test: Fungicidal activity against Fusarium oxysporum assessed as mycelium growth inhibition at 50 ug/mL by mycelium growth rate method; type: functional; conditions: read-out: GI
Method in brief: (§1)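 In vitro mycelium growth rate method, with fenpiclonil as control. Compounds were tested at 50, 20 and 10 μg mL-1. Mycelial diameters were measured once the mycelia had grown completely. Inhibition (%) = (D1 − D2)/D1 × 100, where D1 is the mean mycelial diameter in the blank and D2 is the mean diameter with compound.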

[2] = test system: Botryosphaeria berengeriana; test: Fungicidal activity against Botryosphaeria berengeriana assessed as mycelium growth inhibition at 50 ug/mL by mycelium growth rate method; type: functional; conditions: read-out: GI; method in brief: as §1
Fusarium graminearum [3] = test: Fungicidal activity against Fusarium graminearum assessed as mycelium growth inhibition at 50 ug/mL by mycelium growth rate method; type: functional; conditions: read-out: GI; method in brief: as §1
Alternaria solani [4] = test: Fungicidal activity against Alternaria solani assessed as mycelium growth inhibition at 50 ug/mL by mycelium growth rate method; type: functional; conditions: read-out: GI; method in brief: as §1
Mycosphaerella arachidis [5] = test: Fungicidal activity against Mycosphaerella arachidis assessed as mycelium growth inhibition by mycelium growth rate method; type: functional, organism-based
Method in brief: (§2)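 EC50 was calculated by the […] from in vitro growth-rate inhibition ratios. Inhibition (%) = (D1 − D2)/D1 × 100, taken from mean mycelial diameters of the blank (D1) and the treated plates (D2) once mycelia had grown completely. Fenpiclonil served as control.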

Fusarium oxysporum [6] = test: Fungicidal activity against Fusarium oxysporum assessed as mycelium growth inhibition by mycelium growth rate method; type: functional, organism-based; method in brief: as §2
[7] = test system: Botryosphaeria berengeriana; test: Fungicidal activity against Botryosphaeria berengeriana assessed as mycelium growth inhibition by mycelium growth rate method; type: functional, organism-based; method in brief: as §2
Fusarium graminearum [8] = test: Fungicidal activity against Fusarium graminearum assessed as mycelium growth inhibition by mycelium growth rate method; type: functional, organism-based; method in brief: as §2
Alternaria solani [9] = test: Fungicidal activity against Alternaria solani assessed as mycelium growth inhibition by mycelium growth rate method; type: functional, organism-based; method in brief: as §2
Mycosphaerella arachidis [10] = test: Fungicidal activity against Mycosphaerella arachidis assessed as mycelium growth inhibition at 50 ug/mL by mycelium growth rate method; type: functional; conditions: read-out: GI; method in brief: as §1
[11] = test system: Botryosphaeria berengeriana; test: Fungicidal activity against Botryosphaeria berengeriana assessed as mycelium growth inhibition at 10 ug/mL by mycelium growth rate method; type: functional; conditions: read-out: GI; method in brief: as §1
[12] = test system: Botryosphaeria berengeriana; test: Fungicidal activity against Botryosphaeria berengeriana assessed as mycelium growth inhibition at 20 ug/mL by mycelium growth rate method; type: functional; conditions: read-out: GI; method in brief: as §1
Fusarium graminearum [13] = test: Fungicidal activity against Fusarium graminearum assessed as mycelium growth inhibition at 10 ug/mL by mycelium growth rate method; type: functional; conditions: read-out: GI; method in brief: as §1
Fusarium graminearum [14] = test: Fungicidal activity against Fusarium graminearum assessed as mycelium growth inhibition at 20 ug/mL by mycelium growth rate method; type: functional; conditions: read-out: GI; method in brief: as §1
Alternaria solani [15] = test: Fungicidal activity against Alternaria solani assessed as mycelium growth inhibition at 10 ug/mL by mycelium growth rate method; type: functional; conditions: read-out: GI; method in brief: as §1
Alternaria solani [16] = test: Fungicidal activity against Alternaria solani assessed as mycelium growth inhibition at 20 ug/mL by mycelium growth rate method; type: functional; conditions: read-out: GI; method in brief: as §1
Mycosphaerella arachidis [17] = test: Fungicidal activity against Mycosphaerella arachidis assessed as mycelium growth inhibition at 10 ug/mL by mycelium growth rate method; type: functional; conditions: read-out: GI; method in brief: as §1
Mycosphaerella arachidis [18] = test: Fungicidal activity against Mycosphaerella arachidis assessed as mycelium growth inhibition at 20 ug/mL by mycelium growth rate method; type: functional; conditions: read-out: GI; method in brief: as §1
Fusarium oxysporum [19] = test: Fungicidal activity against Fusarium oxysporum assessed as mycelium growth inhibition at 10 ug/mL by mycelium growth rate method; type: functional; conditions: read-out: GI; method in brief: as §1
Fusarium oxysporum [20] = test: Fungicidal activity against Fusarium oxysporum assessed as mycelium growth inhibition at 20 ug/mL by mycelium growth rate method; type: functional; conditions: read-out: GI; method in brief: as §1

O=[N+]([O-])c1c(Cl)c(Cl)cc(Cl)c1-c1ccsc1
inhibition of growth at 50 µg/mL (Fusarium oxysporum [1]): 36% | inhibition of growth at 50 µg/mL [2]: 90% | inhibition of growth at 50 µg/mL (Fusarium graminearum [3]): 47% | inhibition of growth at 50 µg/mL (Alternaria solani [4]): 49% | EC50 (Mycosphaerella arachidis [5]): > 50 µg/mL | EC50 (Fusarium oxysporum [6]): > 50 µg/mL | EC50 [7]: 36.7 µg/mL (≈ 119 µM) | EC50 (Fusarium graminearum [8]): > 50 µg/mL | EC50 (Alternaria solani [9]): > 50 µg/mL | inhibition of growth at 50 µg/mL (Mycosphaerella arachidis [10]): 50%

O=[N+]([O-])c1cc([N+](=O)[O-])c(-c2ccsc2)cc1F
inhibition of growth at 50 µg/mL (Fusarium oxysporum [1]): 100% | inhibition of growth at 50 µg/mL [2]: 100% | inhibition of growth at 50 µg/mL (Fusarium graminearum [3]): 100% | inhibition of growth at 50 µg/mL (Alternaria solani [4]): 68% | EC50 (Mycosphaerella arachidis [5]): 7.16 µg/mL (≈ 26.7 µM) | EC50 (Fusarium oxysporum [6]): 4.42 µg/mL (≈ 16.5 µM) | EC50 [7]: 4.41 µg/mL (≈ 16.4 µM) | EC50 (Fusarium graminearum [8]): 27.5 µg/mL (≈ 103 µM) | EC50 (Alternaria solani [9]): 25.2 µg/mL (≈ 94 µM) | inhibition of growth at 50 µg/mL (Mycosphaerella arachidis [10]): 100%

N#Cc1c[nH]cc1-c1cccc(Cl)c1Cl [FENPICLONIL]
inhibition of growth at 50 µg/mL (Fusarium oxysporum [1]): 18% | inhibition of growth at 50 µg/mL [2]: 100% | inhibition of growth at 50 µg/mL (Fusarium graminearum [3]): 100% | inhibition of growth at 50 µg/mL (Alternaria solani [4]): 100% | EC50 (Fusarium oxysporum [6]): > 50 µg/mL | inhibition of growth at 50 µg/mL (Mycosphaerella arachidis [10]): 100%

O=[N+]([O-])c1cc(F)c(Cl)cc1-c1ccsc1
inhibition of growth at 50 µg/mL (Fusarium oxysporum [1]): 87% | inhibition of growth at 10 µg/mL [11]: 64% | inhibition of growth at 20 µg/mL [12]: 74% | inhibition of growth at 10 µg/mL (Fusarium graminearum [13]): 0% | inhibition of growth at 50 µg/mL [2]: 80% | inhibition of growth at 50 µg/mL (Fusarium graminearum [3]): 47% | inhibition of growth at 20 µg/mL (Fusarium graminearum [14]): 30% | inhibition of growth at 10 µg/mL (Alternaria solani [15]): 0% | inhibition of growth at 20 µg/mL (Alternaria solani [16]): 35% | inhibition of growth at 50 µg/mL (Alternaria solani [4]): 60% | inhibition of growth at 10 µg/mL (Mycosphaerella arachidis [17]): 0% | inhibition of growth at 20 µg/mL (Mycosphaerella arachidis [18]): 18% | inhibition of growth at 50 µg/mL (Mycosphaerella arachidis [10]): 25% | inhibition of growth at 10 µg/mL (Fusarium oxysporum [19]): 18% | inhibition of growth at 20 µg/mL (Fusarium oxysporum [20]): 43%

O=[N+]([O-])c1cc(F)ccc1-c1ccsc1
inhibition of growth at 50 µg/mL (Fusarium oxysporum [1]): 75% | inhibition of growth at 10 µg/mL [11]: 0% | inhibition of growth at 20 µg/mL [12]: 20% | inhibition of growth at 10 µg/mL (Fusarium graminearum [13]): 8% | inhibition of growth at 50 µg/mL [2]: 80% | inhibition of growth at 50 µg/mL (Fusarium graminearum [3]): 39% | inhibition of growth at 20 µg/mL (Fusarium graminearum [14]): 30% | inhibition of growth at 10 µg/mL (Alternaria solani [15]): 10% | inhibition of growth at 20 µg/mL (Alternaria solani [16]): 35% | inhibition of growth at 50 µg/mL (Alternaria solani [4]): 55% | inhibition of growth at 10 µg/mL (Mycosphaerella arachidis [17]): 0% | inhibition of growth at 20 µg/mL (Mycosphaerella arachidis [18]): 0% | inhibition of growth at 50 µg/mL (Mycosphaerella arachidis [10]): 0% | inhibition of growth at 10 µg/mL (Fusarium oxysporum [19]): 0% | inhibition of growth at 20 µg/mL (Fusarium oxysporum [20]): 50%

O=[N+]([O-])c1cc(-c2ccc(Cl)cc2[N+](=O)[O-])cs1
inhibition of growth at 50 µg/mL (Fusarium oxysporum [1]): 17% | inhibition of growth at 10 µg/mL [11]: 0% | inhibition of growth at 20 µg/mL [12]: 0% | inhibition of growth at 10 µg/mL (Fusarium graminearum [13]): 0% | inhibition of growth at 50 µg/mL [2]: 2% | inhibition of growth at 50 µg/mL (Fusarium graminearum [3]): 4% | inhibition of growth at 20 µg/mL (Fusarium graminearum [14]): 0% | inhibition of growth at 10 µg/mL (Alternaria solani [15]): 0% | inhibition of growth at 20 µg/mL (Alternaria solani [16]): 0% | inhibition of growth at 50 µg/mL (Alternaria solani [4]): 19% | inhibition of growth at 10 µg/mL (Mycosphaerella arachidis [17]): 0% | inhibition of growth at 20 µg/mL (Mycosphaerella arachidis [18]): 0% | inhibition of growth at 50 µg/mL (Mycosphaerella arachidis [10]): 2% | inhibition of growth at 10 µg/mL (Fusarium oxysporum [19]): 0% | inhibition of growth at 20 µg/mL (Fusarium oxysporum [20]): 0%

O=[N+]([O-])c1cc(Cl)ccc1-c1ccsc1[N+](=O)[O-]
inhibition of growth at 50 µg/mL (Fusarium oxysporum [1]): 17% | inhibition of growth at 10 µg/mL [11]: 0% | inhibition of growth at 20 µg/mL [12]: 10% | inhibition of growth at 10 µg/mL (Fusarium graminearum [13]): 0% | inhibition of growth at 50 µg/mL [2]: 25% | inhibition of growth at 50 µg/mL (Fusarium graminearum [3]): 0% | inhibition of growth at 20 µg/mL (Fusarium graminearum [14]): 0% | inhibition of growth at 10 µg/mL (Alternaria solani [15]): 0% | inhibition of growth at 20 µg/mL (Alternaria solani [16]): 0% | inhibition of growth at 50 µg/mL (Alternaria solani [4]): 9% | inhibition of growth at 10 µg/mL (Mycosphaerella arachidis [17]): 0% | inhibition of growth at 20 µg/mL (Mycosphaerella arachidis [18]): 0% | inhibition of growth at 50 µg/mL (Mycosphaerella arachidis [10]): 0% | inhibition of growth at 10 µg/mL (Fusarium oxysporum [19]): 0% | inhibition of growth at 20 µg/mL (Fusarium oxysporum [20]): 0%

O=[N+]([O-])c1cc(-c2ccc(F)cc2[N+](=O)[O-])cs1
inhibition of growth at 50 µg/mL (Fusarium oxysporum [1]): 25% | inhibition of growth at 10 µg/mL [11]: 4% | inhibition of growth at 20 µg/mL [12]: 10% | inhibition of growth at 10 µg/mL (Fusarium graminearum [13]): 0% | inhibition of growth at 50 µg/mL [2]: 46% | inhibition of growth at 50 µg/mL (Fusarium graminearum [3]): 12% | inhibition of growth at 20 µg/mL (Fusarium graminearum [14]): 0% | inhibition of growth at 10 µg/mL (Alternaria solani [15]): 6% | inhibition of growth at 20 µg/mL (Alternaria solani [16]): 25% | inhibition of growth at 50 µg/mL (Alternaria solani [4]): 41% | inhibition of growth at 10 µg/mL (Mycosphaerella arachidis [17]): 11% | inhibition of growth at 20 µg/mL (Mycosphaerella arachidis [18]): 27% | inhibition of growth at 50 µg/mL (Mycosphaerella arachidis [10]): 44% | inhibition of growth at 10 µg/mL (Fusarium oxysporum [19]): 7% | inhibition of growth at 20 µg/mL (Fusarium oxysporum [20]): 17%

O=[N+]([O-])c1ccc(F)cc1-c1ccsc1[N+](=O)[O-]
inhibition of growth at 50 µg/mL (Fusarium oxysporum [1]): 21% | inhibition of growth at 10 µg/mL [11]: 0% | inhibition of growth at 20 µg/mL [12]: 0% | inhibition of growth at 10 µg/mL (Fusarium graminearum [13]): 0% | inhibition of growth at 50 µg/mL [2]: 10% | inhibition of growth at 50 µg/mL (Fusarium graminearum [3]): 0% | inhibition of growth at 20 µg/mL (Fusarium graminearum [14]): 0% | inhibition of growth at 10 µg/mL (Alternaria solani [15]): 0% | inhibition of growth at 20 µg/mL (Alternaria solani [16]): 16% | inhibition of growth at 50 µg/mL (Alternaria solani [4]): 29% | inhibition of growth at 10 µg/mL (Mycosphaerella arachidis [17]): 0% | inhibition of growth at 20 µg/mL (Mycosphaerella arachidis [18]): 0% | inhibition of growth at 50 µg/mL (Mycosphaerella arachidis [10]): 11% | inhibition of growth at 10 µg/mL (Fusarium oxysporum [19]): 0% | inhibition of growth at 20 µg/mL (Fusarium oxysporum [20]): 0%
